Rows were chosen to be rich in hits. Some 3.7% of all compounds tested hit in one or more screens of this group.
KCNK9 block – KCNK9 potassium channel inhibitors, primary screen, HEK293 cells, thallium flux | Potassium channel subfamily K member 9 (Homo sapiens), Q9NPC2 | FluxOR thallium flux fluorescence; hits give low values | B-score at 10 µM | 1.2% of 310,000 active;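 active means ratio B-score over 3 SD below the library mean, with starting fluorescence within 5 SD of its mean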;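 further: negative B-score means less thallium flux so channel inhibition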
KCNQ1 pot – potentiators or activators of KCNQ1 channel, primary screen, cell-based, thallium flux, high-throughput; AID 2648, 2010; Potassium voltage-gated channel subfamily KQT member 1 (Homo sapiens), P51787; 0.35% of 310,000 active; CHO-K1 KCNQ1, thallium flux FluxOR fluorescence; hits give high values; B-score at 10 µM;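 active means fluorescence ratio B-score, a plate-corrected score, at least three library SD, with initial intensity B-score within 5 SD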
Target sequence (P51787 whole entry, looked up): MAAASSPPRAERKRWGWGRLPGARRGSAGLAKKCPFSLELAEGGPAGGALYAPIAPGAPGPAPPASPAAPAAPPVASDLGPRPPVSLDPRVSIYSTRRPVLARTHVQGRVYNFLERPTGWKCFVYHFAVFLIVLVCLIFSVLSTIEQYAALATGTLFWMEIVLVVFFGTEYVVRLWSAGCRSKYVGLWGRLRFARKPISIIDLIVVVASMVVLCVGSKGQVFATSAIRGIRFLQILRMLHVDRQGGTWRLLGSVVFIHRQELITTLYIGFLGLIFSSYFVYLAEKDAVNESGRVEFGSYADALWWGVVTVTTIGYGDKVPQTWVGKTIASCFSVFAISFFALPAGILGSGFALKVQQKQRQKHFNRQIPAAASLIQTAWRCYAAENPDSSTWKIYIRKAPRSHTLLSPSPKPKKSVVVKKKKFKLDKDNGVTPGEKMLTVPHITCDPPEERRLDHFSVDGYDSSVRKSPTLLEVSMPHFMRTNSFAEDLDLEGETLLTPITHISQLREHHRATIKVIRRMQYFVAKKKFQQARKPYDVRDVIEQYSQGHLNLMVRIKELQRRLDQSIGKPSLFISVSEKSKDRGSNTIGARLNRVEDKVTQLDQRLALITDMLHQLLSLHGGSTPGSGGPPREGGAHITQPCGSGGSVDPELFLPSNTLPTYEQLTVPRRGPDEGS
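Doses: Single concentration per compound, DMSO matched to controls | Test system: KCNQ1-transfected CHO-K1 cells | Timing: 90 min dye loading and 20 min compound exposure, both at room temperature | Measured by: Kinetic FluxOR thallium fluorescence, 10-s 1-Hz baseline, 110-s post-stimulus read | Medium: Assay buffer with matched DMSO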
Kir21 inh – inhibitors of mouse Kir2.1 inward-rectifier potassium channel | Inward rectifier potassium channel 2 (Mus musculus), P35561 | HEK293-Kir2.1, FluxOR thallium flux fluorescence; hits give low values | B-score at 10 µM | 0.85% of 310,000 active | AID 1672, 2009;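 active means fluorescence ratio B-score at or below minus 3 SD of library scores, with starting-brightness B-score within 2 SD, cut at about -4.2 in these data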;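 further: channel flux triggered by added potassium and thallium sulfate stimulus; B-score of peak minus minimum fluorescence over baseline after thallium stimulus; more negative B-score means stronger Kir2.1 block with less thallium influx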
hERG protect – hERG rescue from dofetilide block, primary screen, cell-based, CHO-hERG, FluxOR thallium flux, dofetilide IC70 | activation (rescue from dofetilide block), less the hit threshold, % at 10 µM | 0.51% of 310,000 active | dofetilide IC70 present | Voltage-gated inwardly rectifying potassium channel KCNH2 (Homo sapiens), Q12809;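 active means activation above the mean of controls blocked by dofetilide plus 5 SD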;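 further: thallium influx through hERG after potassium depolarization seen as dye fluorescence rise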
KCNQ1 inh – inhibitors of human KCNQ1 channel, primary screen, cell-based, thallium flux, high-throughput; Potassium voltage-gated channel subfamily KQT member 1 (Homo sapiens), P51787; CHO-K1 KCNQ1, FluxOR thallium flux fluorescence; hits give high values; 1.3% of 310,000 active; B-score at 10 µM;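 active means compounds whose thallium flux B-score, printed positive for inhibition, exceeds three library SD while starting fluorescence stays within three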;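 further: channel opened by potassium depolarization with thallium stimulus after 20 min compound exposure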
KCNK3 inh – human KCNK3 channel inhibitors, primary screen, CHO cells, FluxOR thallium flux, B-score; Potassium channel subfamily K member 3 (Homo sapiens), O14649; FluxOR fluorescence; hits give low values; B-score at 10 µM; 0.84% of 340,000 active; AID 602410, 2012;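 active means B-score under library mean minus 4 SD, starting fluorescence ratio at most library mean plus 5 SD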;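 further: more negative B-score means stronger inhibition of thallium flux through KCNK3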
KCNK9 inh conf – KCNK9 potassium channel inhibitors, confirmation, HEK293 cells, thallium flux, duplicate. inhibition, % at 10 µM. 43% of 4,900 active. shares compounds with KCNK9 block. FluxOR thallium flux fluorescence;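 active means thallium signal inhibited by more than 5 SD of the compound-free buffer control wells, on both duplicate plates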;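 further: 0% = assay buffer control wells without compound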
Kir2-1 spec – mouse Kir2.1 channel inhibition, confirmation, selectivity assay for KCNK9 modulator project, cell-based, HEK293, thallium flux | inhibition, % at 10 µM | shares compounds with KCNK9 block | Kir2.1 cells, FluxOR thallium flux fluorescence | 4% of 4,900 active;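 active means thallium signal drop more than 5 SD beyond the mean of the no-compound control wells, seen in both duplicate plates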;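 further: signal is fluorescence rise after thallium addition divided by baseline fluorescence; plate controls were assay buffer only for no effect and full block by chlorpromazine control for full effect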
KCNK9 uninduced – thallium flux in non-induced HEK293 cells, confirmation, counter-screen for KCNK9 inhibitor project, cell-based, second counter screen, non-induced KCNK9-HEK293; FluxOR thallium flux; shares compounds with KCNK9 block; inhibition, % at 10 µM; 40% of 4,900 active; AID 492997, 2010;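 active means thallium signal drop beyond 5 SD of the untreated control mean, on both duplicate plates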;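 further: plate controls were buffer only IC0 wells for no effect and SID17386958 at its maximal inhibitory level for full effect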
KCNK3 inh conf – retest of human KCNK3 channel inhibitors, confirmation, CHO cells, FluxOR thallium flux, triplicate; shares compounds with KCNK3 inh; FluxOR fluorescence; 0% buffer, 100% carvedilol maximal block; ratio percent of control, % at 10 µM; 99% of 2,400 active; AID 651638, 2012;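 active means ratio percent of control, averaged over triplicates, above buffer control mean plus 5 SD, cut at about 64% in these data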;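 further: ratio is the fluorescence rise from min to max over baseline after thallium stimulus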
KCNK3 noninduced – thallium flux inhibition in non-induced cells, primary screen, counter-screen for KCNK3 inhibitor project, cell-based, non-induced KCNK3 line, FluxOR thallium, triplicate. shares compounds with KCNK3 inh. non-induced KCNK3 parental cells; hits give low values. thallium flux ratio (lower = more inhibition) at 10 µM. 40% of 2,400 active;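 active means thallium flux ratio, averaged over three wells, more than 5 SD below the buffer control mean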;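 further: host cells are CHO cells without KCNK3 induction; ratio is peak minus trough fluorescence over baseline then normalized to buffer controls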
An asterisk follows results filed as active; i = inactive; . = no result shown.

SMILES	KCNK9 block	KCNQ1 pot	Kir21 inh	hERG protect	KCNQ1 inh	KCNK3 inh	KCNK9 inh conf	Kir2-1 spec	KCNK9 uninduced	KCNK3 inh conf	KCNK3 noninduced
Nc1cc(=O)[nH]c(SCC(=O)N2CCN(S(=O)(=O)c3ccc4ccccc4c3)CC2)n1	i	i	-2.6	-5	i	i	.	.	.	.	.
Cc1cc2cccc(C)c2nc1SCC(=O)NC1CCCCC1	-12*	i	-0.29	-2	i	-9.5*	i	i	i	92*	i
CCCCN(CCCC)c1nc(-c2ccncc2)nc2ccccc12	-9.1*	i	-0.11	-32	i	-9.4*	i	i	34%*	68*	i
CCCn1nc(C(=O)Nc2ccc3c(c2)OCO3)c2ccccc2c1=O	.	.	.	.	.	i	.	.	.	.	.
N#CC(C(=O)NCCc1ccccc1)c1nc2ccccc2nc1N1CCCCC1 (stereo not drawn)	i	i	0.45	-12	i	i	.	.	.	.	.
CN(C)c1ccc(C=c2c3ccccc3n3c2c2c([n+]3C)CCCC2)cc1	.	.	.	.	.	-13*	.	.	.	171*	0.071*
Cc1ccccc1CN(C)C(C)C(=O)Nc1ccccc1F (stereo not drawn)	-14*	i	0.14	-10	i	-11*	58%*	i	44%*	114*	i
CC(C)CC(c1nnnn1Cc1cccs1)N1CCN(c2nc3ccccc3s2)CC1 (stereo not drawn)	-12*	i	-1.1	-12	i	-10*	38%*	i	i	129*	0.12*
CC(=O)NC(Cc1ccccc1F)C(=O)NC1CCN(C(=O)Nc2ccc(C)cc2)CC1 (stereo not drawn)	i	i	1.1	-11	i	i	.	.	.	.	.
COc1ccc(NC(=O)c2ccc(CNc3c(N4CCCC4)c(=O)c3=O)cc2)cc1Cl	i	i	-0.27	-5	i	i	.	.	.	.	.
CC(C)(C)c1ccc(SCCc2cccnc2)cc1	i	i	-0.54	0	i	i	i	i	i	.	.
COc1ccc(CCNS(=O)(=O)c2ccc(Br)s2)cc1	-9.2*	i	-0.66	-9	i	-9.4*	76%*	i	34%*	116*	i
CN1CCN(C(=S)c2cn(Cc3ccc(F)cc3)c3ccccc23)CC1	i	i	0.12	-11	i	i	.	.	.	.	.
O=C(OCc1ccc2c(c1)OCO2)c1cccc(S(=O)(=O)N2CCCCC2)c1	-19*	i	0.93	-8	i	-9.3*	72%*	i	30%*	114*	i
COC(=O)C1=C(C)N=C2SC(C#N)=C(N)N2C1c1ccc(OCc2ccccc2)cc1 (stereo not drawn)	-17*	i	-2.4	-6	i	-9.9*	74%*	i	52%*	97*	0.15*
COCc1ccc(C(=O)N2CCCC(Nc3ccc4c(c3)OCCO4)C2)o1 (stereo not drawn)	i	i	1.5	-11	i	i	i	i	i	.	.
Cc1nn(Cc2ccc(C(=O)Nc3nc4c(C)cccc4s3)o2)c(C)c1Br	-14*	i	-0.1	-2	i	-9.9*	44%*	i	i	88*	i
O=[N+]([O-])c1cccc(C2CC(c3ccccc3)=NN2c2ccccc2)c1 (stereo not drawn)	-10*	i	1.5	-5	i	i	56%*	i	28%*	94*	i
CCOC(=O)/C(=N\Nc1ccccc1Cl)N1CC(C)OC(C)C1 (stereo not drawn)	i	i	-0.36	-17	i	i	.	.	.	.	.
O=C(c1ccco1)N1CCN(c2ncnc3c(-c4ccc(Cl)cc4)nsc23)CC1	i	i	0.39	-4	i	i	.	.	.	.	.
O=C(Oc1ccc2ccccc2c1Br)N1CCCCCC1	-12*	i	-1.5	-13	i	i	68%*	i	36%*	108*	i
c1ccc(Cc2nnc(N3CCCCC3)c3ccccc23)cc1	i	i	-2.3	-4	i	i	i	i	i	.	.
CCCN(/C=N/c1sc2c(c1C#N)CCCCC2)CCC	-19*	i	-1.5	-20	i	-11*	69%*	i	48%*	105*	i
Cn1c(CC(=O)NNC(=O)c2cccnc2)nc2ccccc21	.	.	.	.	.	i	.	.	.	.	.
Cc1cccc(Nc2nc(C)nc3c2oc2ccccc23)c1	-8.8*	i	-1.5	-11	i	-9*	30%*	i	26%*	116*	i
CCOC(=O)C1=C(CSc2nc(CC)c(C)cc2C#N)OC(N)=C(C#N)C1c1ccc(OC)cc1 (stereo not drawn)	-9.7*	i	0.86	-9	i	-9.2*	54%*	i	45%*	112*	0.15*
Cc1c(N=C2N=C(NC(=O)c3cccs3)c3ccccc32)c(=O)n(-c2ccccc2)n1C	-9.2*	i	0.88	-17	i	-9.9*	56%*	i	56%*	141*	0.1*

Source: PubChem (Johns Hopkins Ion Channel Center)
